The source made the active and inactive calls. The rule behind the calls is not given here.
Columns and labels:
[1] = Cytotoxicity against human BC cells upto 56 uM; assay type: cell-based; settings: for Activity: human, bc
Method in brief: (§1)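 Cytotoxicity was measured by a colorimetric method on purified compounds. The cells were human epidermoid carcinoma (KB), human breast cancer (BC), human lung cancer (NCI-H187) and African green monkey kidney fibroblast (Vero) cells.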

[2] = Cytotoxicity against human NCI-H187 cells upto 56 uM; assay type: cell-based; method in brief: as §1
[3] = system: Plasmodium falciparum; assay: Antimalarial activity against multidrug-resistant Plasmodium falciparum K1; assay type: functional, organism-based
Method in brief: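 Microculture radioisotope assay against the multidrug-resistant K1 strain of P. falciparum, with IC50 read out. Dihydroartemisinin was run as the reference standard in the same assay system.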

[4] = system: KB; assay: Cytotoxicity against human KB cells upto 56 uM; assay type: cell-based; method in brief: as §1
[5] = system: Vero; assay: Cytotoxicity against Vero cells upto 140 uM; assay type: cell-based; settings: chlorocebus sabaeus; method in brief: as §1

Compound | Activity [1] | Activity [2] | Activity [3] | Activity [4] | Activity [5] | IC50 ([1]; Homo sapiens, BC) | IC50 [3]
CC(=O)O/C=N/C(=C\c1ccc(OC(C)=O)c(OC(C)=O)c1)C(=C/c1ccc(OC(C)=O)c(OC(C)=O)c1)/N=C/OC(C)=O | Not Active | Not Active | inactive | Not Active | Not Active |  | 
O=CNC(=C\c1ccc(O)c(O)c1)/C(=C/c1ccc(O)c(O)c1)NC=O [CORDYFORMAMIDE] |  | Not Active |  | Not Active | Not Active | 39 µM | 18 µM
C[C@H]1[C@@H](O)O[C@@H]2O[C@@]3(C)CC[C@H]4[C@H](C)CC[C@@H]1[C@@]24OO3 [ARTENIMOL] |  |  |  |  |  |  | 0.0042 µM
COc1ccc(/C=C(/C(=C/c2ccc(OC)c(OC)c2)N(C)C=O)N(C)C=O)cc1OC | Not Active | Not Active | inactive | Not Active | Not Active |  | 
